Rows were chosen to be rich in hits. Some 2.3% of all compounds tested hit in one or more screens of this group.
TAAR1 antagonist: antagonists of human TAAR1. hit rate 1.5% among 360,000. Q96RJ0. CHO RD-HGA16 TAAR1, Fluo-8 calcium fluorescence, antagonist. inhibition, % at 3 µM;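 active = inhibition above a per-plate cutoff, the mean inhibition of test compounds on that plate plus 3 SD, cut at about 49% in these data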
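System: CHO RD-HGA16 cells bearing hTAAR1. Reagent: EC80 β-phenethylamine stimulus. Schedule: seeding 17-24 h prior, 75-min 37 °C, 30-min RT dye loading. Signal: Fluo-8 intracellular calcium dye fluorescence, real-time kinetic reads. Read-out: % inhibition from peak post-agonist over basal fluorescence ratio. Benchmarks: vehicle wells and EC80 agonist wells. Replicates: n of 1.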
TAAR1 agonist: agonists of human TAAR1 | hit rate 0.99% among 360,000 | activation, % at 3 µM | CHO RD-HGA16 TAAR1, Fluo-8 calcium fluorescence; vehicle wells 0%, saturating PEA agonist 100% | AID 624467 | Q96RJ0;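 active = activation above the mean activation of all test compounds in the run plus 3 SD, cut at about 38% in these data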
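Test system: RD-HGA16 (CHO) cells co-expressing Gα16 and hTAAR1 / Benchmarks: DMSO vehicle as 0%, PEA at EC100 as 100% / Repeats: no replicates (n 1) / Measure: % activation from peak over basal fluorescence ratio, DMSO-to-PEA scaled / Timing: 17-24 h plating, Fluo-8 75 min 37 °C, 30 min RT / Technique: kinetic Fluo-8 calcium fluorescence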
OXTR agonist: agonists of human oxytocin receptor. hit rate 0.32% among 320,000. CHO-OTR cells, Fluo-8 calcium fluorescence; normalized: DMSO 0%, oxytocin 100%. activation, % at 3 µM. P30559;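 active = activation above the mean of all tested compounds plus 3 SD, cutoff set per screening run, cut at about 20% in these data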;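 also: peak over basal fluorescence ratio from a 100 s FLIPR kinetic read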
Target sequence (P30559 whole entry, looked up): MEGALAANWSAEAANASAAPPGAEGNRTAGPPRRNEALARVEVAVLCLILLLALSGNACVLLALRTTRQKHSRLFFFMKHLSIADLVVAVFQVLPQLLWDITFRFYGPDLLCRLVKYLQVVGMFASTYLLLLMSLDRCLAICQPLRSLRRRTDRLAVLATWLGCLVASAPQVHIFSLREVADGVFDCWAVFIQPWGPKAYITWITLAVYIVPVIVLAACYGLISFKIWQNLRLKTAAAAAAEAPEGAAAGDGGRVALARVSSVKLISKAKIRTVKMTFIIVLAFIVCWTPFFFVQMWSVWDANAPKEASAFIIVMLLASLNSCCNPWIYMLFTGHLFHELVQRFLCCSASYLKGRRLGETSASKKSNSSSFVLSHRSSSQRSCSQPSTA
OXTR potentiate: potentiators of human oxytocin receptor | hit rate 0.061% among 320,000 | CHO-OTR cells, Fluo-8 calcium fluorescence, potentiator mode; 0% = oxytocin EC15, 100% = EC100 | activation, % at 3 µM | P30559;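 active = activation above that plate's cutoff, the mean activation of tested compounds plus 3 SD, cut at about 6.6% in these data, passing the limit was not always enough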
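test system = CHO-OTR cells, human receptor | compound = single-point 3.0 µM | schedule = 6 min compound pre-incubation at room temperature, 100 s kinetic read | signal = Fluo-8 no-wash calcium dye fluorescence, excitation 470-495 nm, emission 515-575 nm | repeats = single well per compound, singlicate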
V1aR counter: V1a receptor agonism, counter-screen for OXTR agonists; activation, % at 3 µM; CHO-V1R cells, Fluo-8 calcium fluorescence, agonist mode; 0% DMSO, 100% 3 nM vasopressin; hit rate 0.25% among 320,000; P37288;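 active = activation above the mean activation of all tested compounds plus 3 SD, per screening run, cut at about 20% in these data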;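 also: signal is peak over basal fluorescence ratio across a 100 second FLIPR read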
TAAR1 ag conf: human TAAR1 agonism, confirmed | shares compounds with TAAR1 agonist | CHO RD-HGA16 TAAR1, Fluo-8 calcium fluorescence; scaled: DMSO 0%, maximal phenethylamine 100% | activation, % at 3 µM | hit rate 82% among 2,400 | AID 651783;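 active = activation above a cutoff set at the run's mean compound activation plus 3 SD, cut at about 39% in these data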
Ga16 nonsel ag: nonselective agonist in parental cells, TAAR1 agonist counter-screen; shares compounds with TAAR1 agonist; CHO-Ga16 parental, Fluo-8 calcium fluorescence; normalized to maximal ATP response, DMSO zero; activation, % at 3 µM; hit rate 50% among 2,400; AID 651787;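 active = activation above the run cutoff, the mean activation over all tested wells plus 3 SD, cut at about 12% in these data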
TAAR1 desensitize: TAAR1 response desensitization, agonist counter-screen. shares compounds with TAAR1 agonist. CHO RD-HGA16 hTAAR1, Fluo-8 calcium, beta-PEA response inhibition. inhibition, % at 3 µM. hit rate 46% among 2,400. AID 651951;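 active = inhibition above the run cutoff, the mean inhibition of all test compounds plus 3 SD, cut at about 49% in these data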;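 also: beta-PEA stimulus applied at its EC80; loss of beta-PEA calcium signal after compound pretreatment read as receptor desensitization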
Ga16 antag count: nonselective Ga16 antagonist in TAAR1 agonist counter-screen. inhibition, % at 3 µM. CHO-Ga16 ATP-induced calcium, Fluo-8 fluorescence. shares compounds with TAAR1 agonist. hit rate 39% among 2,400;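 active = inhibition above the plate's mean compound inhibition plus 3 SD, computed per plate, cut at about 22% in these data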
Of the large screens only hits and unclear results are named; the others gave an inactive call (follow-up assays come after a bar, where shown).

C[C@H](CO)N1C[C@H](C)[C@H](CN(C)S(=O)(=O)c2ccccc2)OCc2cnnn2CCCC1=O	none (no result: OXTR agonist, OXTR potentiate, V1aR counter)
O=C(c1cc(-c2ccccc2)nc2ccccc12)N1CCCC1	none
COc1cccc(CNC(=O)[C@H]2CCCN2C(=O)[C@H]2CCCN2C(=O)c2ccc(OC(F)(F)F)cc2)c1	none (no result: OXTR agonist, OXTR potentiate, V1aR counter)
O=C(NCN1CCc2ccccc2C1)c1ccccc1	TAAR1 antagonist 54, TAAR1 agonist 82 | TAAR1 ag conf 50 | Ga16 nonsel ag inactive | TAAR1 desensitize inactive | Ga16 antag count inactive
O=S(=O)(c1ccc(NC(=S)NCCc2ccccc2)cc1)N1CCOCC1	TAAR1 agonist 74 | TAAR1 ag conf 86 | Ga16 nonsel ag 13 | TAAR1 desensitize 65 | Ga16 antag count 26
CCCOc1ccc(C(=O)NNC(=S)NC(=O)c2ccco2)cc1	TAAR1 antagonist 105, TAAR1 agonist 156, OXTR agonist 95, V1aR counter 98 | TAAR1 ag conf 147 | Ga16 nonsel ag 119 | TAAR1 desensitize 104 | Ga16 antag count 72
COc1ccc(Cc2nnc(NC(=O)CSc3ccc(C)cc3)s2)cc1	none
CC(OC(=O)C1CC1C)C(=O)Nc1ncc(Cl)cc1Cl (configuration not stated)	none
Cc1ccccc1C(=O)NCC(=O)O	none
CCCCOCC1CN(CCCC)S(=O)(=O)c2c(cccc2Sc2ccc(SC)cc2)O1 (configuration not stated)	none (no result: OXTR agonist, OXTR potentiate, V1aR counter)
CCn1c(SCC(=O)N2CCCc3ccccc32)nnc1-c1c[nH]c2ccccc12	none
Cc1cccc(C(=O)NC(=S)NNC(=O)c2ccc(Cl)cc2)c1	TAAR1 antagonist 104, TAAR1 agonist 171, OXTR agonist 98, V1aR counter 112 | TAAR1 ag conf 159 | Ga16 nonsel ag 121 | TAAR1 desensitize 107 | Ga16 antag count 93
CCCNC(=O)c1cc(-c2ccc3c(c2)OCO3)on1	none
O=C(Nc1ccc2c(c1)OCCO2)Nc1ccc2c(c1)OCO2	none
CC1(C(=O)NCc2ccccc2Br)CCN1Cc1ccc(-c2ccccc2)o1 (configuration not stated)	none (no result: OXTR agonist, OXTR potentiate, V1aR counter)
O=c1cc(Nc2ccc3c(c2)OCO3)[nH]c(=O)n1-c1ccc(Br)cc1	TAAR1 agonist 48 | TAAR1 ag conf 76 | Ga16 nonsel ag inactive | TAAR1 desensitize inactive | Ga16 antag count inactive
COc1ccc(C(=O)NNC(=S)NC(=O)c2ccco2)cc1	TAAR1 agonist 59 | TAAR1 ag conf 66 | Ga16 nonsel ag 39 | TAAR1 desensitize inactive | Ga16 antag count inactive
Cc1ccnc(NC(=O)Nc2ccc3c(c2)OCO3)c1	TAAR1 agonist 47 | TAAR1 ag conf 87 | Ga16 nonsel ag inactive | TAAR1 desensitize 66 | Ga16 antag count inactive
CCOC(=O)/C(=C\C=C1/Sc2cc(OCC)c(OCC)cc2N1CC)C(C)=O	TAAR1 antagonist 62, TAAR1 agonist 121, OXTR agonist 148, V1aR counter 92 | TAAR1 ag conf 167 | Ga16 nonsel ag 225 | TAAR1 desensitize 80 | Ga16 antag count 86
O=C(O)c1cccc2c1/C(=N/Nc1ccc([N+](=O)[O-])cc1[N+](=O)[O-])c1ccccc1-2	none (no result: TAAR1 antagonist, TAAR1 agonist)
Cc1ncc(CO)c2c1Oc1nc(-c3ccccc3)nc(SCC(=O)N3CCCCC3)c1C2	none
Cc1[nH]c2ccccc2c1CC(=O)Nc1ccc(N(C)c2cccnc2)c(-c2cccc(Cl)c2)c1	none (no result: OXTR agonist, OXTR potentiate, V1aR counter)
CC1(C)CC(=O)C(C(=O)/C=C/NCCc2ccccc2)C(=O)C1	TAAR1 antagonist 92, TAAR1 agonist 87 | TAAR1 ag conf 109 | Ga16 nonsel ag inactive | TAAR1 desensitize 93 | Ga16 antag count inactive

Screening data as filed in PubChem BioAssay.
